Results of several laboratories.
Lines come from different studies, so protocols differ.
Medium: Caco-2

C[C@H]1O[C@@H](O[C@H]2[C@@H](O)C[C@H](O[C@H]3[C@@H](O)C[C@H](O[C@H]4CC[C@@]5(C)[C@H](CC[C@@H]6[C@@H]5C[C@@H](O)[C@]5(C)[C@@H](C7=CC(=O)OC7)CC[C@]65O)C4)O[C@@H]3C)O[C@@H]2C)C[C@H](O)[C@@H]1O
Papp A→B: 0.0218 ×10⁻⁶ cm/s

O=C(O)CCc1ccc(Oc2ccc(-c3noc(-c4ccc(O)cc4)n3)cc2)cc1
Papp A→B (2 h; pH 7.4): 18 ×10⁻⁶ cm/s

CC(C)NCC(O)COc1cccc2ccccc12 (stereo not shown)
Papp A→B: 46.5 ×10⁻⁶ cm/s

CC(C)c1cccc2c(-c3ccccc3)cc(-c3ccc(-c4ccc(C(=O)O)cc4)[nH]3)nc12
Papp A→B: 1.61 ×10⁻⁶ cm/s

CC#Cc1cncc(-c2ccc3c(c2)[C@@]2(N=C(C)C(N)=N2)[C@]2(CC[C@H](OC)CC2)C3)c1
Papp A→B: 34.8 ×10⁻⁶ cm/s

C[C@H]1O[C@@H](O[C@H]2[C@@H](O)C[C@H](O[C@H]3[C@@H](O)C[C@H](O[C@H]4CC[C@@]5(C)[C@H](CC[C@@H]6[C@@H]5C[C@@H](O)[C@]5(C)[C@@H](C7=CC(=O)OC7)CC[C@]65O)C4)O[C@@H]3C)O[C@@H]2C)C[C@H](O)[C@@H]1O
Papp A→B (10 µM; 2 h; pH 7.4): 0.11 ×10⁻⁶ cm/s

CCn1c(=O)c2c(nc(S)n2C)n(C)c1=O
Papp A→B (10 µM; 2 h): 2.7 ×10⁻⁶ cm/s

COc1cc(F)ccc1-c1ncnc(Nc2cccc(CS(N)(=O)=O)c2)n1
Papp A→B (2 µM; 2 h; pH 7.2): 2.2 ×10⁻⁶ cm/s

Nc1cc(N2CCCCC2)nc(N)[n+]1[O-]
Papp A→B (10 µM; 2 h; pH 7.4): 4.18 ×10⁻⁶ cm/s

CO[C@@H](C[C@H]1C(C)=CC[C@@H]2[C@]3(C)C[C@H](O[C@@H]4O[C@@H](C)[C@H](OC(=O)c5cccc(O)c5)[C@@H](O[C@@H]5O[C@H](CO)[C@@H](O)[C@H](O)[C@H]5NC(C)=O)[C@H]4O)[C@@H](O)C(C)(C)[C@H]3CC[C@]21C)[C@H](N)C(=O)O.O=C(O)C(F)(F)F
Papp A→B (5 µM; 1 h): 0.01 ×10⁻⁶ cm/s

CCC(=O)N[C@H]1Cc2cccc(C(=O)OCOC(=O)C(CC)CC)c2OB1O
Papp A→B (5 µM; 2 h; pH 7.4): 8.25 ×10⁻⁶ cm/s

Cc1ncsc1-c1ccc(CNC(=O)[C@@H]2C[C@@H](O)CN2C(=O)[C@@H](NC(=O)C2(F)CC2)C(C)(C)C)c(OCCOc2ccc(CN3CCN(c4cc(-c5ccccc5O)nnc4N)CC3)cc2)c1
Papp A→B (2 h; pH 7.2): 2.2 ×10⁻⁶ cm/s

C=CC(=O)Nc1cc(Nc2nccc(-c3cn(C)c4ccccc34)n2)c(OC)cc1N(C)CCN(C)C
Papp A→B (pH 7.4): 8.64 ×10⁻⁶ cm/s

CC(C)NCC(O)COc1cccc2ccccc12 (stereo not shown)
Papp A→B (5 µM; 1 h): 19.3 ×10⁻⁶ cm/s

COCCc1ccc(OCC(O)CNC(C)C)cc1 (stereo not shown)
Papp A→B (pH 7.4): 73.6 ×10⁻⁶ cm/s

O=C1C[C@@H](c2ccc(O[C@@H]3O[C@H](CO)[C@@H](O)[C@H](O)[C@H]3O)cc2)Oc2cc(O)ccc21
Papp A→B (2 h): > 1 ×10⁻⁶ cm/s
